The text below walks through data of ChEMBL document CHEMBL1125165, “Inhibition of ornithine decarboxylase by the isomers of 1,4-dimethylputrescine” (J Med Chem, 1990).

“And” between values parts separate entries of the source, which are not always exact repeats. Equal entries are not always repeated.

Experiment [1] deals with T1, Ornithine decarboxylase (Rattus norvegicus, UniProt P09057).
T1 sequence (P09057 whole entry): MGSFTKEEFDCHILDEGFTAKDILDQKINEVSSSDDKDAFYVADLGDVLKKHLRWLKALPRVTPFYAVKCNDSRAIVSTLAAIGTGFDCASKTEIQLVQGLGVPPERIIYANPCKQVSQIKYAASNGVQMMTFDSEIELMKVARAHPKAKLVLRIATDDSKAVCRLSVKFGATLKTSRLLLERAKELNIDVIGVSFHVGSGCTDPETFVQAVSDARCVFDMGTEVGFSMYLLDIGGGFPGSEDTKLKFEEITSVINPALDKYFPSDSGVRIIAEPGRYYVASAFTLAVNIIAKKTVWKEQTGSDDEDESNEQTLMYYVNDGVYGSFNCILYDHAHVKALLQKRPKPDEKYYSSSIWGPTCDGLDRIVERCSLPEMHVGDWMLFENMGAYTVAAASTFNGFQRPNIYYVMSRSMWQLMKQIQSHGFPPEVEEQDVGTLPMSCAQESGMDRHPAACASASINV
The experiment can be described thus: (§1) In vitro inhibitory activity against Ornithine Decarboxylase (ODC) isolated from the livers of thioactamide treated rats. It is filed as functional, tissue-based, Liver. In short, it runs like this:
(§2)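 ODC was partially purified from livers of rats injected with thioacetamide (100 mg/kg), with specific activity 0.2 nmol/min per mg protein. Activity was measured in vitro across inhibitor concentrations. Ki was obtained by replotting apparent Km against inhibitor concentration.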

Experiment [2] has as its target T2, Ornithine decarboxylase (Rattus norvegicus) (UniProt P09057).
T2 sequence (whole entry): T1 sequence (P09057 whole entry)
The experiment can be described thus: In vivo inhibitory activity against Ornithine Decarboxylase (ODC) in H-35 hepatoma cells. Details: unit not given here. Type of experiment: functional.

Experiment [3] addresses T2, Ornithine decarboxylase (Rattus norvegicus). Description: In vivo inhibitory activity against Ornithine Decarboxylase (ODC) in rats. Type of experiment: functional, organism-based. Details: concentration or dose not given beside the values.
Experiment [4] is filed under the species Rattus norvegicus. Description: Effect on putrescine content of Thioacetamide treated rats after 3 hr. Type of experiment: functional. The method in brief: (§3)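 Female Wistar rats (100-130 g) were pretreated with dexamethasone or thioacetamide, and the analogue was given ip in saline-buffered solution. Liver was sampled 1 h or 3-4 h later. Free polyamines and analogue were measured in perchloric extracts. Polyamines are expressed as % of the inducer-treated liver content. Analogue is expressed as % of the total injected per g liver (10 ± 0.5 μmol). Mean ± SD, three experiments in duplicate.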

For experiment [5], the species on record is Rattus norvegicus. The experiment can be described thus: Effect on spermine content of meso isomer Dexamethasone treated rats after 4 hour. It is filed as functional. The method in brief:
as §3

For experiment [6], the species on record is Rattus norvegicus. Description: Effect on 1,4-Dimethylputrescine content of meso isomer Dexamethasone treated rats after 4 hour. It is filed as functional. The method in brief: as §3
The species named for experiment [7] is Rattus norvegicus. The experiment can be described thus: Effect on 1,4-Dimethylputrescine content of (-) isomer Dexamethasone treated rats after 1 hour. It is filed as functional. The method in brief:
as §3

Experiment [8] is filed under the species Rattus norvegicus. The experiment can be described thus: Effect on spermidine content of (+) isomer Dexamethasone treated rats after 4 hour. It is filed as functional. The method in brief:
as §3

Experiment [9] is filed under the species Rattus norvegicus. The experiment can be described thus: Effect on spermidine content of Thioacetamide treated rats. It is filed as functional. In short, it runs like this: as §3
The species entered for experiment [10] is Rattus norvegicus. The experiment can be described thus: Effect on 1,4-Dimethylputrescine content of (-) isomer Dexamethasone treated rats after 4 hour. Type of experiment: functional. In short, it runs like this:
as §3

Experiment [11] is filed under the species Rattus norvegicus. Description: Effect on spermine content of meso isomer Dexamethasone treated rats after 1 hour. It is filed as functional. The method in brief: as §3
The species entered for experiment [12] is Rattus norvegicus. Description: Effect on spermidine content of (-) isomer Dexamethasone treated rats after 1 hour. It is filed as functional. The method in brief: as §3
Experiment [13] is filed under the species Rattus norvegicus. The experiment can be described thus: Effect on 1,4-Dimethylputrescine content of Thioacetamide treated rats after 1 hr. It is filed as functional. The method in brief:
as §3

The species entered for experiment [14] is Rattus norvegicus. The experiment can be described thus: Effect on spermine content of (-) isomer Dexamethasone treated rats after 1 hour. It is filed as functional. In short, it runs like this: as §3
For experiment [15], the species on record is Rattus norvegicus. The experiment can be described thus: Effect on 1,4-Dimethylputrescine content of (+) isomer Dexamethasone treated rats after 1 hour. Type of experiment: functional. In short, it runs like this:
as §3

Experiment [16] is filed under the species Rattus norvegicus. Description: Effect on spermine content of (+) isomer Dexamethasone treated rats after 4 hour. It is filed as functional. In short, it runs like this: as §3
The species entered for experiment [17] is Rattus norvegicus. Description: Effect on putrescine content of Dexamethasone treated rats. It is filed as functional. The method in brief:
as §3

The species named for experiment [18] is Rattus norvegicus. The experiment can be described thus: Effect on putrescine content of (-) isomer Dexamethasone treated rats after 4 hr. It is filed as functional. The method in brief:
as §3

For experiment [19], the species on record is Rattus norvegicus. The experiment can be described thus: Effect on spermine content of Thioacetamide treated rats after 3 hr. It is filed as functional. The method in brief: as §3
The species entered for experiment [20] is Rattus norvegicus. The experiment can be described thus: Effect on spermine content of Thioacetamide treated rats. It is filed as functional. In short, it runs like this:
as §3

The species entered for experiment [21] is Rattus norvegicus. Description: Effect on spermine content of (-) isomer Dexamethasone treated rats after 4 hour. Type of experiment: functional. The method in brief: as §3
For experiment [22], the species on record is Rattus norvegicus. Description: Effect on spermine content of (+) isomer Dexamethasone treated rats after 1 hour. Type of experiment: functional. The method in brief:
as §3

For experiment [23], the species on record is Rattus norvegicus. The experiment can be described thus: Effect on putrescine content of Thioacetamide treated rats. It is filed as functional. In short, it runs like this:
as §3

For experiment [24], the species on record is Rattus norvegicus. The experiment can be described thus: Effect on spermine content of Thioacetamide treated rats after 1 hr. It is filed as functional. The method in brief: as §3
Experiment [25] is filed under the species Rattus norvegicus. Description: Effect on 1,4-Dimethylputrescine content of meso isomer Dexamethasone treated rats after 1 hour. Type of experiment: functional. The method in brief:
as §3

For experiment [26], the species on record is Rattus norvegicus. The experiment can be described thus: Effect on spermine content of Dexamethasone treated rats. Type of experiment: functional. The method in brief: as §3
Experiment [27] is filed under the species Rattus norvegicus. The experiment can be described thus: Effect on spermidine content of meso isomer Dexamethasone treated rats after 4 hour. It is filed as functional. In short, it runs like this:
as §3

The species entered for experiment [28] is Rattus norvegicus. The experiment can be described thus: Effect on spermidine content of (-) isomer Dexamethasone treated rats after 4 hour. It is filed as functional. The method in brief: as §3
For experiment [29], the species on record is Rattus norvegicus. The experiment can be described thus: Effect on spermidine content of Thioacetamide treated rats after 3 hr. It is filed as functional. The method in brief: as §3
For experiment [30], the species on record is Rattus norvegicus. Description: Effect on spermidine content of (+) isomer Dexamethasone treated rats after 1 hour. It is filed as functional. In short, it runs like this: as §3
The species named for experiment [31] is Rattus norvegicus. The experiment can be described thus: Effect on spermidine content of Dexamethasone treated rats. Type of experiment: functional. The method in brief:
as §3

Experiment [32] is filed under the species Rattus norvegicus. The experiment can be described thus: Effect on putrescine content of (+) isomer Dexamethasone treated rats after 1 hour. It is filed as functional. The method in brief: as §3
The species named for experiment [33] is Rattus norvegicus. Description: Effect on putrescine content of meso isomer Dexamethasone treated rats after 1 hour. Type of experiment: functional. The method in brief: as §3
The species entered for experiment [34] is Rattus norvegicus. Description: Effect on spermidine content of Thioacetamide treated rats after 1 hr. It is filed as functional. The method in brief: as §3
The species entered for experiment [35] is Rattus norvegicus. The experiment can be described thus: Effect on putrescine content of meso isomer Dexamethasone treated rats after 4 hour. Type of experiment: functional. In short, it runs like this: as §3
Experiment [36] is filed under the species Rattus norvegicus. The experiment can be described thus: Effect on 1,4-Dimethylputrescine content of Thioacetamide treated rats after 3 hr. Type of experiment: functional. The method in brief:
as §3

For experiment [37], the species on record is Rattus norvegicus. The experiment can be described thus: Effect on 1,4-Dimethylputrescinecontent of (+) isomer Dexamethasone treated rats after 4 hour. It is filed as functional. The method in brief:
as §3

The species entered for experiment [38] is Rattus norvegicus. Description: Effect on spermidine content of meso isomer Dexamethasone treated rats after 1 hour. It is filed as functional. The method in brief: as §3
For experiment [39], the species on record is Rattus norvegicus. Description: Effect on spermine content of Thioacetamide treated rats after 3 hour. It is filed as functional. In short, it runs like this: as §3
The species named for experiment [40] is Rattus norvegicus. Description: Effect on putrescine content of (-) isomer Dexamethasone treated rats after 1 hour. It is filed as functional. In short, it runs like this:
as §3

The species named for experiment [41] is Rattus norvegicus. The experiment can be described thus: Effect on putrescine content of (+) isomer Dexamethasone treated rats after 4 hour. Type of experiment: functional. The method in brief: as §3
Experiment [42] in a line: as §1. It is filed as functional, tissue-based, Rattus norvegicus, Liver. The method in brief: as §2

For the compound `CC(N)C(C)CCN` (mixture of isomers), in [1], the Ki came to 3.8 mM. Moreover, in [2], the Activity was determined as 75. The compound also gave an Inhibition in experiment [3] of 70%.

`CC(N)CCC(C)N` (single isomer, unassigned; (+)) had an Activity in experiment [2] of 96. This compound gave an Inhibition in experiment [3] of 98%.

`CN(C)CCCCN`: affinity in [1] was put at a Ki of 3 mM. In experiment [2], this compound displayed an Activity of 68. The compound further displayed an Inhibition in experiment [3] of 60%.

On to `CC(N)CCC(C)N` (stereo unspecified) [listing 1 of 2 here], for which the Polyamine content in [4] was 290 nM/g and 510 nM/g and 410 nM/g; in experiment [5], 2250 nM/g; in experiment [6] it was 50 nM/g; in experiment [7], 1640 nM/g; in experiment [8], 850 nM/g; in experiment [9], 2680 nM/g. The Polyamine content in experiment [10] was 40 nM/g; in [11], 2060 nM/g; in experiment [12] it was 1280 nM/g; in experiment [13], 2700 nM/g and 1850 nM/g and 2800 nM/g; in experiment [14], 2240 nM/g; in [15], 1800 nM/g. Moreover, the Polyamine content in experiment [16] is 1800 nM/g; in experiment [17] it was 980 nM/g; in experiment [18], 580 nM/g; in experiment [19], 3000 nM/g and 2350 nM/g; in experiment [20], 2400 nM/g; in experiment [21], 2220 nM/g. For the same compound, the Polyamine content was 1930 nM/g in [22]; 1370 nM/g in experiment [23]; 2600 nM/g and 2500 nM/g and 2350 nM/g in experiment [24]; 1640 nM/g in [25]; 2170 nM/g in [26]; 2280 nM/g in [27]. For the same compound, the Polyamine content is 2080 nM/g in [28]; 2400 nM/g and 1475 nM/g and 2500 nM/g in experiment [29]; 2180 nM/g in experiment [30]; 2300 nM/g in experiment [31]; 60 nM/g in [32]; 160 nM/g in experiment [33]. Further, the Polyamine content in [34] is 1870 nM/g and 1950 nM/g and 2800 nM/g; in [35], 890 nM/g; in experiment [36] it was 1550 nM/g and 900 nM/g and 1150 nM/g; in [37] it was 400 nM/g; in experiment [38], 1920 nM/g; in [39], 2600 nM/g. Further, the Polyamine content was determined as 100 nM/g in experiment [40] and 660 nM/g in experiment [41].

`CC(CN)C(C)CN` (mixture of isomers) had an inhibitory constant (Ki) in experiment [42] of 1 mM.

Regarding `CC(N)CCC(C)N` (racemic), the Activity in [2] was determined as 91. In addition, the Inhibition in experiment [3] was 96%.

For the compound `NCCCCN` [PUTRESCINE], the Ki in experiment [1] was 3.3 mM. In [2], this compound yielded an Activity of 90. Besides, the Inhibition in experiment [3] worked out at 55%.

In the case of `CC(N)CC(C)CN` (mixture of isomers), in experiment [1], the affinity corresponds to a Ki of 2.9 mM. Besides, the Activity in experiment [2] turned out to be 85. Moreover, the Inhibition in [3] turned out to be 76%.

For `CNCCCCNC`, in experiment [2], the Activity turned out to be 72. In [3], this compound came in with an Inhibition of 30%.

For `CC(N)CCC(C)N` (single isomer, unassigned; (-)), in experiment [2], the Activity was 97. This compound came in with an Inhibition in [3] of 97%.

In [2], `CC(N)CCC(C)N` (stereo unspecified) [listing 2 of 2 here] gave an Activity of 90. For the same compound, the Inhibition in experiment [3] was 93%.
